The results in this text go back to ChEMBL document CHEMBL1134554, “Design, synthesis, and structure-activity relationships of macrocyclic hydroxamic acids that inhibit tumor necrosis factor alpha release in vitro and in vivo” (J Med Chem, 2001).

One series deals with Mus musculus. The experiment in a line: Compound at an oral dose of 100 mg/Kg was tested for the inhibition of LPS-stimulated TNF-alpha release in mouse. It is filed as functional. In a few lines:
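Mice dosed orally at time zero, then immediately given ip D-galactosamine 20 mg plus LPS 10 μg. One hour later, animals anesthetized and bled by cardiac puncture. Plasma TNF-α quantified by mouse-specific ELISA.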

In series [1] the target is Disintegrin and metalloproteinase domain-containing protein 17 (Homo sapiens, UniProt P78536).
The nature of series [2]: Pharmacokinetic data in Beagle dogs at 0.74 mg/kg i.v. dose and 0.863 mg/kg p.o. dose. It counts as ADME, organism-based, Canis lupus familiaris. As to conditions: dog, in vivo, po. In a few lines:
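Male beagle dogs: iv 0.74 mg/kg in 10% ethanol (n=2), oral 0.863 mg/kg in 0.5% methocell suspension (n=2). Blood sampled to 24 h post-dose. Plasma analysed by LC/MS/MS after solid-phase extraction (detection limit 10 nM). Mean parameters given.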

A short description of series [3]: Pharmacokinetic data in Beagle dogs at 0.74 mg/kg intravenous dose. It is filed as ADME, organism-based, Canis lupus familiaris. Details: dose 0.74 mg/kg, route intravenous. The following applies: dog, in vivo. In a few lines:
(§1)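 Male beagle dogs (~10 kg), two per compound, dosed iv in 10% ethanol solution. Blood sampled before dosing and at 1, 2, 4, 6, 8, 12 and 24 h after. Plasma levels measured by LC/MS/MS after solid-phase extraction (detection limit 10 nM). Parameters reported as mean.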

Series [4] can be described thus: Pharmacokinetic data in Beagle dogs at 0.863 mg/kg oral dose. It is filed as ADME, organism-based, Canis lupus familiaris. Details: dose 0.863 mg/kg, route oral. The following applies: dog, in vivo. In outline: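 Two male beagle dogs (~10 kg) given 0.863 mg/kg orally as a 0.5% methocell suspension. Blood sampled before dosing and at 1, 2, 4, 6, 8, 12 and 24 h after. Plasma levels measured by LC/MS/MS after solid-phase extraction (detection limit 10 nM). Parameters reported as mean.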

A short description of series [5]: Maximal plasma concentration in Beagle dogs after 0.74 mg/kg intravenous dose. It is filed as ADME, organism-based, Canis lupus familiaris. Details: dose 0.74 mg/kg, route intravenous. As to conditions: dog, in vivo. In outline:
as §1

In another series the target is Stromelysin-1 (Homo sapiens, UniProt P08254). The experiment in a line: Inhibition of human MMP-3.
Series [6] addresses Matrix metalloproteinase-9 (Homo sapiens, UniProt P14780). Description: In vitro inhibition of human MMP-9.
The next series concerns the target T1, Matrilysin (Homo sapiens, UniProt P09237).
T1 sequence (P09237 whole entry): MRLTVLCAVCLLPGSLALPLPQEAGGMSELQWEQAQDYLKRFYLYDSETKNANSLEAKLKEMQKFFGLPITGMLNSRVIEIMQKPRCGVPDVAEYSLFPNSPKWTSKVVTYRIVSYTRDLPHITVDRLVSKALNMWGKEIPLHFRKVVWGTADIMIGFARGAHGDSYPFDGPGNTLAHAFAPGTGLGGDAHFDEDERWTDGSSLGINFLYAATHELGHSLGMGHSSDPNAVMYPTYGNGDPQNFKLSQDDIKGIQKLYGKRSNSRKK
Description: Inhibition of matrix metalloprotease-7.

In a further series the target is Neutrophil collagenase (Homo sapiens, UniProt P22894). Description: Inhibition of matrix metalloprotease-8.
The target in series [7] is Matrix metalloproteinase-14 (Homo sapiens, UniProt P50281). Description: Inhibition of matrix metalloprotease-14.
Series [8] concerns the target Matrix metalloproteinase-15 (Homo sapiens, UniProt P51511). Description: Inhibition of matrix metalloprotease-15.
Series [9] has as its target Matrix metalloproteinase-16 (Homo sapiens, UniProt P51512). Description: Inhibition of matrix metalloprotease-16.
For a further series, the target named is T2, Interstitial collagenase (Homo sapiens, UniProt P03956).
T2 sequence (P03956 whole entry): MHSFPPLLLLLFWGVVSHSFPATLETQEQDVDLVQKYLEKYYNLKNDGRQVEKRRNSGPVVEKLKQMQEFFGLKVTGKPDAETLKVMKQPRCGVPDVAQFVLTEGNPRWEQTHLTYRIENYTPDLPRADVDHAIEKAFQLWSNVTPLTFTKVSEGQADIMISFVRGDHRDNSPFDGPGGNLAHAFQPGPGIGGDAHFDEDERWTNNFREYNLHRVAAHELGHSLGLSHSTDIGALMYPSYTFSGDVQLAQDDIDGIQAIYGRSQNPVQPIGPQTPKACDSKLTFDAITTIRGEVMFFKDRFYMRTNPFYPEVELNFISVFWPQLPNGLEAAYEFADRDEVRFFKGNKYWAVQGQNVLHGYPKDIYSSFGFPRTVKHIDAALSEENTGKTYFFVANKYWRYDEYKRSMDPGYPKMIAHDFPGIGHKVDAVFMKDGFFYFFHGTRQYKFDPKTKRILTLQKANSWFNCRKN
The experiment in a line: In vitro inhibition of human MMP-1.

Another series deals with Collagenase 3 (Homo sapiens, UniProt P45452).
Series [10] has as its target 72 kDa type IV collagenase (Homo sapiens, UniProt P08253).
Series [11] has as its target Disintegrin and metalloproteinase domain-containing protein 17 (Sus scrofa, UniProt O77636).
Series [12] can be described thus: Pharmacokinetic data in Beagle dogs at 0.5 mg/kg i.v. dose and 2.0 mg/kg p.o. dose. It counts as ADME, organism-based, Canis lupus familiaris. The following applies: dog, in vivo, po.
Series [13] can be described thus: Pharmacokinetic data in Beagle dogs at 2.0 mg/kg oral dose. It counts as ADME, organism-based, Canis lupus familiaris. Details: dose 2 mg/kg, route oral. The following applies: dog, in vivo.
A short description of series [14]: Pharmacokinetic data in Beagle dogs at 2.0 mg/kg oral dose. It is filed as ADME, organism-based, Canis lupus familiaris. Details: dose 2 mg/kg, route oral. The following applies: dog, in vivo.
Series [15] in a line: Maximal plasma concentration in Beagle dogs after 0.5 mg/kg intravenous dose. It is filed as ADME, organism-based, Canis lupus familiaris. Details: dose 0.5 mg/kg, route intravenous. The following applies: dog. In outline: as §1
A short description of series [16]: Pharmacokinetic data in Beagle dogs at 0.5 mg/kg intravenous dose. It is filed as ADME, organism-based, Canis lupus familiaris. Details: dose 0.5 mg/kg, route intravenous. The following applies: dog, in vivo. In outline:
as §1

Stromelysin-1, sequence (P08254 whole entry): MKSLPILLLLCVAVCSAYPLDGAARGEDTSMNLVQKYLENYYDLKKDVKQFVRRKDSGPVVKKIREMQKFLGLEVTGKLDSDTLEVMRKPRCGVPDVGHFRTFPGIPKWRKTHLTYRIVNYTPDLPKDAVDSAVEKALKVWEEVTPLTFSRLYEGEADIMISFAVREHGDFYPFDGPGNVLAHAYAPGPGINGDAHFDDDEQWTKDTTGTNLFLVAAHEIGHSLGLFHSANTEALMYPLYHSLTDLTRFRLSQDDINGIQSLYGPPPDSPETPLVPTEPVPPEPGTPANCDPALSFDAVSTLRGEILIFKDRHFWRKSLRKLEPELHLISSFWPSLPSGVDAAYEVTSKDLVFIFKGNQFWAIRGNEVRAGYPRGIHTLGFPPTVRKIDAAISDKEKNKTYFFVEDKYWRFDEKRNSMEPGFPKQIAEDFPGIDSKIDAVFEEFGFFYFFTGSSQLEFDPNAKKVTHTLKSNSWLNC
Matrix metalloproteinase-15, sequence (P51511 whole entry): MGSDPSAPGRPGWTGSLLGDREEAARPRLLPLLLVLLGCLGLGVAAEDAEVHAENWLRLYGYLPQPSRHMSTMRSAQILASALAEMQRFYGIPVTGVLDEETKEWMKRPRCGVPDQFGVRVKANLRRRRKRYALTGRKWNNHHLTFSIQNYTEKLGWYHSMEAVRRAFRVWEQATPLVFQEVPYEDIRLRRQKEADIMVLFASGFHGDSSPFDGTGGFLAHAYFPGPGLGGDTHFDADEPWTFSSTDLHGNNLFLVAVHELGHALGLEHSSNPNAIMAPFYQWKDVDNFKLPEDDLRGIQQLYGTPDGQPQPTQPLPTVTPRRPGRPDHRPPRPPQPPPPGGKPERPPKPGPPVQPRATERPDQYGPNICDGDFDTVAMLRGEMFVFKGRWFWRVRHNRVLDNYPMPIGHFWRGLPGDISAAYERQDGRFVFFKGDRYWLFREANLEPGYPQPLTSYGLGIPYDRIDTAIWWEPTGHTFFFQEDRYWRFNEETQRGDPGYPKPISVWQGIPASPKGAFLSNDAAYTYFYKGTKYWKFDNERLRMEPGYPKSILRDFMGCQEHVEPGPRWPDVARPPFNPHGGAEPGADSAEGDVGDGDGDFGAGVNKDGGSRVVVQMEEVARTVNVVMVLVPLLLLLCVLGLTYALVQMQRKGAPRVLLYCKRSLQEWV
Matrix metalloproteinase-9, sequence (P14780 whole entry): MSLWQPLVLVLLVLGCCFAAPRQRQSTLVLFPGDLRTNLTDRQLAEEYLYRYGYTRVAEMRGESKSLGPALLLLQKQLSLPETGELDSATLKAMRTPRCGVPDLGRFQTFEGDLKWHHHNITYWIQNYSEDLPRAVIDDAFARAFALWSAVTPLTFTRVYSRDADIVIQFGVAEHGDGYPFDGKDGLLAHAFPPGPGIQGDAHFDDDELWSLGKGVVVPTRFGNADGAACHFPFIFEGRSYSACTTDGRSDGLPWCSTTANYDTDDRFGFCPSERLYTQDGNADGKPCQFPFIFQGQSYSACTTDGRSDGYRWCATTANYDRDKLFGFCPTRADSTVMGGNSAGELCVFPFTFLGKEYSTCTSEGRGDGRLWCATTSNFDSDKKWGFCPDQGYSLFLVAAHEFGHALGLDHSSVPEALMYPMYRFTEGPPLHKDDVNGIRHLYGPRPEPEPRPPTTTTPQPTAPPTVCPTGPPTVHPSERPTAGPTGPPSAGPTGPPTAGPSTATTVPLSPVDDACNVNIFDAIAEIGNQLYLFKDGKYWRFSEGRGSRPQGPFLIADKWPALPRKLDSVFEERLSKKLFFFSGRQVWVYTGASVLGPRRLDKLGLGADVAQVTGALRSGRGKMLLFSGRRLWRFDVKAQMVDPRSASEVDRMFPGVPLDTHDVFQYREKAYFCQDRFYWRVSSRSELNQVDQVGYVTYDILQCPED
Matrix metalloproteinase-16, sequence (P51512 whole entry): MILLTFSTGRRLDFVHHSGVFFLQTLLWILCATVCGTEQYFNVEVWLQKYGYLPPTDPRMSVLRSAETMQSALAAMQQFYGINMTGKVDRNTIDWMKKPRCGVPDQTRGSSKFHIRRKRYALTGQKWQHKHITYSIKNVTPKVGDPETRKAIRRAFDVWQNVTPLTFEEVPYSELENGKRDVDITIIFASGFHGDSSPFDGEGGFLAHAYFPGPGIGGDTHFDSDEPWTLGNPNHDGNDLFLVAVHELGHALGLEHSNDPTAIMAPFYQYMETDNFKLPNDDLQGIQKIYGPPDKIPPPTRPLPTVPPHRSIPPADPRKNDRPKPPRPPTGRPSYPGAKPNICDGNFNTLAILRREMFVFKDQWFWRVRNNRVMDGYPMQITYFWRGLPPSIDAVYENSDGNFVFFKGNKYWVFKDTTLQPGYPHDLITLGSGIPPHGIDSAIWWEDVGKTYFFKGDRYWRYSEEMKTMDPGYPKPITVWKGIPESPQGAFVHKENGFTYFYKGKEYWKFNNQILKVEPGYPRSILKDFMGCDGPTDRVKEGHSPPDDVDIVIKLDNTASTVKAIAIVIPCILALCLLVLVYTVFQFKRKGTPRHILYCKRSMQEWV
Disintegrin and metalloproteinase domain-containing protein 17 (Homo sapiens, UniProt P78536), sequence (P78536 whole entry, the tested form may be a part): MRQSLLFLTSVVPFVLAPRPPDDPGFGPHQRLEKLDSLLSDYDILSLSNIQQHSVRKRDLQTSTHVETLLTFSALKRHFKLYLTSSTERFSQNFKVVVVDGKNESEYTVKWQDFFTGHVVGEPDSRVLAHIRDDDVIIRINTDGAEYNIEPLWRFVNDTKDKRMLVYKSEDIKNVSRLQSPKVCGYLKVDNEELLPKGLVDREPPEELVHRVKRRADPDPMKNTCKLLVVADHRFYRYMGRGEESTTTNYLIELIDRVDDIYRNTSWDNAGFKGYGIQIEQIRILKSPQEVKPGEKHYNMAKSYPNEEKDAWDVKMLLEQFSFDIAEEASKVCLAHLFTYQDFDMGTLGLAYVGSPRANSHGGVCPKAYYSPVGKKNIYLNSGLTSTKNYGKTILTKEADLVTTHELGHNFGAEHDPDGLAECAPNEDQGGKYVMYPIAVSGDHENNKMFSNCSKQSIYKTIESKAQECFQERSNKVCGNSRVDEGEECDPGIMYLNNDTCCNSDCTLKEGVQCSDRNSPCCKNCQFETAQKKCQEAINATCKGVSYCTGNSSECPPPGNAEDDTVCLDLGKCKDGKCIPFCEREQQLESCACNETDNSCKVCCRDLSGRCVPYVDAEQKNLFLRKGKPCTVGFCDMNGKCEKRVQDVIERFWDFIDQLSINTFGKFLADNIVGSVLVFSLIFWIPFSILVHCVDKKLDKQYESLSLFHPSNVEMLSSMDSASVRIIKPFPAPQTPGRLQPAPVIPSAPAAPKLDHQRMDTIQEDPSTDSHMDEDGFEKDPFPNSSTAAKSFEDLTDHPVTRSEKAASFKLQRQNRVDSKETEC
72 kDa type IV collagenase, sequence (P08253 whole entry, the tested form may be a part): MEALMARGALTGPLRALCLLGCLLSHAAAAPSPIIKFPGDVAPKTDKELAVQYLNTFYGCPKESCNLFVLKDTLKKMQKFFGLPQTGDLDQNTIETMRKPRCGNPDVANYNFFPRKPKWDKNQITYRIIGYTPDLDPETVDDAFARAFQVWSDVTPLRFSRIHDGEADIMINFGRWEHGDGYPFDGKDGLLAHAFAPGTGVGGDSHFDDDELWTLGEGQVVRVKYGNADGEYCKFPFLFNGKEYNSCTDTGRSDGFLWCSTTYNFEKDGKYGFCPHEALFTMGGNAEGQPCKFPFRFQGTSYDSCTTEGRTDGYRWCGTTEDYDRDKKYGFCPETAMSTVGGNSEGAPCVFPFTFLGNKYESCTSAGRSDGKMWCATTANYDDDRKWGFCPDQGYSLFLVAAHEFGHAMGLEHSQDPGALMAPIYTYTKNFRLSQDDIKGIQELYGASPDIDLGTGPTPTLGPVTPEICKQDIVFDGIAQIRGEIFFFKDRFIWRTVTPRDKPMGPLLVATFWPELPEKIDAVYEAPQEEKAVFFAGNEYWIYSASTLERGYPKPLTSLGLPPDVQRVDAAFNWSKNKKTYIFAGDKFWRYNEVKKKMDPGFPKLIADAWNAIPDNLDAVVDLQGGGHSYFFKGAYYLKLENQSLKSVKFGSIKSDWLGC
Disintegrin and metalloproteinase domain-containing protein 17 (Sus scrofa, UniProt O77636), sequence (O77636 whole entry, the tested form may be a part): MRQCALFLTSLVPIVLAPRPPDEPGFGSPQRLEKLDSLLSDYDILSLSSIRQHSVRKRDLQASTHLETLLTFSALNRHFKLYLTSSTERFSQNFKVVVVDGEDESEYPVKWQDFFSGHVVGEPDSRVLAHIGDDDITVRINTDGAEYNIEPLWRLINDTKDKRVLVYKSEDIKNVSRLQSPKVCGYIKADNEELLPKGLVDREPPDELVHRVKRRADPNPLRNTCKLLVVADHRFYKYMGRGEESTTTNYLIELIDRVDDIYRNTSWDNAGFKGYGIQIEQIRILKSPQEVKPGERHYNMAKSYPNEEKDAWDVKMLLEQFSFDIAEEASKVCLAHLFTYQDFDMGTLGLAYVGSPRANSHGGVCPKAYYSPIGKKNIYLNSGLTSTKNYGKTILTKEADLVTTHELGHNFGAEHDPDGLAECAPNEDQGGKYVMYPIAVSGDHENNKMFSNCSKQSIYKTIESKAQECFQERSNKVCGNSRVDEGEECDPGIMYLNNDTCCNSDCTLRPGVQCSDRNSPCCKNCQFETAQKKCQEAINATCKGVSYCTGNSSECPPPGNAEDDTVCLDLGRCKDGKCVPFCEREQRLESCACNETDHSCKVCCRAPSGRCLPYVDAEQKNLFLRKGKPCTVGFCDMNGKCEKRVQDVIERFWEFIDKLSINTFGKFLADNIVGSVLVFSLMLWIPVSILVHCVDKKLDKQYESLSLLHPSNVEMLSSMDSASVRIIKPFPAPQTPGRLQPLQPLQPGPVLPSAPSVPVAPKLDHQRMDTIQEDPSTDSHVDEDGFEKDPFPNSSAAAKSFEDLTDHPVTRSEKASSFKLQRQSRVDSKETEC

Take `CCCCCC[C@H]1C(=O)N[C@H](C(=O)NC)Cc2ccc(cc2)OCCC[C@@H]1C(=O)NO`: the inhibition in vivo at 100 mg/kg in the series on Mus musculus was found to be 26%. The compound further displayed an IC50 in series [1] of 2500 nM.

Compound `CNC(=O)CNC(=O)[C@@H]1Cc2ccc(cc2)OCCC[C@H](C(=O)NO)[C@@H](CC(C)C)C(=O)N1` returned a bioavailability in [2] of 11%. Further, the values for the area under the curve (AUC) in [3] and in series [4] were 2613 ng·h/mL and 342 ng·h/mL, respectively. The T1/2 in [3] is 0.81 h. The compound also registered a T max in series [3] of 0.88 h. The same compound showed a clearance in series [3] of 7 mL/min/kg. In addition, the Vd in [3] (read-out: Vss) came to 0.7 L/kg. In [4], this compound showed a half-life of 1.29 h. Further, the Cmax in [5] amounted to 121 ng/mL. Also, the Ki at Stromelysin-1 was 14 nM; in series [6] it was 0.9 nM; at Matrilysin, 0.8 nM; at Neutrophil collagenase it was 0.5 nM; in series [7], 94 nM; in [8], 20 nM. Further, the Ki in series [9] amounted to 35 nM; at Interstitial collagenase, 3 nM; on Collagenase 3, 0.45 nM; in [10], 1.1 nM; in series [11] it was 12 nM. The compound also came in with an IC50 in [1] of 220 nM.

For `CC(C)C[C@H]1C(=O)N[C@H](C(=O)NCC(=O)N2CCOCC2)CCCCNC(=O)OCCC[C@@H]1C(=O)NO`, the bioavailability in series [12] was found to be 23%. Also, the half-life in [13] is 2.2 h; in series [16] it was 1 h. Also, the AUC turned out to be 1910 ng·h/mL in series [14] and 2080 ng·h/mL in series [16]. In addition, in series [15], the Cmax came out at 667 ng/mL. In addition, the Ki came out at 7.8 nM on Stromelysin-1; 1.2 nM in series [6]; 1.5 nM at Matrilysin; 140 nM in [7]; 71 nM in series [8]; 107 nM in series [9]. Besides, the affinity on Interstitial collagenase corresponds to a Ki of 13 nM. Also, the Tmax in [16] came to 1.25 h. Further, the clearance in series [16] is 4.83 mL/min/kg. The Vd in [16] (read-out: Vss) stood at 0.33 L/kg.
